# Experimental data reported in ChEMBL document CHEMBL3244382, “Structural requirements for antileukemic activity among the naturally occurring and semisynthetic maytansinoids” (J Med Chem, 1978).
# Calls of active or inactive are those of the source.
# How the values were obtained:
# Mus musculus [1] = assay: Toxicity in PS mouse allografted with mouse P388 cells assessed as survival at 3.1 ug/kg after 4 days; format: organism-based; details: in vivo, 0.0031 mg/kg, 96 h
# Outline: (§1)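 PS (P388) leukemic mice, six started per dose group. Toxicity scored as survivors on the toxicity day over the number of mice started. The toxicity day is normally 4 days after the first injection.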
# P388 [2] = assay: Antitumor activity against mouse P388 cells allografted in PS mouse assessed as median survival time at 25 ug/kg relative to control; format: functional
# Outline: (§2)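 P388 leukemia (PS) in mice, six mice started per dose group. Read-out is T/C: median survival time of the treated group divided by that of the untreated control group, expressed as a percent. The NIH protocol counts a compound as active when T/C > 125%.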
# Mus musculus [3] = assay: Toxicity in PS mouse allografted with mouse P388 cells assessed as survival at 1.6 ug/kg after 4 days; format: organism-based; details: in vivo, 0.0016 mg/kg, 96 h; outline: as §1
# Mus musculus [4] = assay: Toxicity in PS mouse allografted with mouse P388 cells assessed as survival at 6.2 ug/kg after 4 days; format: organism-based; details: in vivo, 0.0062 mg/kg, 96 h; outline: as §1
# Mus musculus [5] = assay: Toxicity in PS mouse allografted with mouse P388 cells assessed as survival at 12.5 ug/kg after 4 days; format: organism-based; details: in vivo, 0.0125 mg/kg, 96 h; outline: as §1
# Mus musculus [6] = assay: Toxicity in PS mouse allografted with mouse P388 cells assessed as change in body weight at 3.1 ug/kg relative to control; format: organism-based; details: in vivo, 0.0031 mg/kg
# Outline: (§3)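 P388 (PS) leukemia in mice, 6 mice per dose group. Weight change is the difference in grams between treated and control animals. Survivors are recorded on toxicity day, normally 4 days after the first injection.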
# Tubulin (Homo sapiens) = Tubulin (Homo sapiens) (UniProt P68371+Q9H4B7+P0DPH7+P68366+Q13509+Q71U36+P04350+Q3ZCM7+P07437+P68363+Q9BQE3+Q6PEY2+Q13885+Q9BVA1+Q9BUF5); assay: Inhibition of brain tubulin polymerization (unknown origin) at 37 degC by spectrophotometry
# Mus musculus [7] = assay: Toxicity in PS mouse allografted with mouse P388 cells assessed as change in body weight at 25 ug/kg relative to control; format: organism-based; details: in vivo, 0.025 mg/kg; outline: as §3
# Mus musculus [8] = assay: Toxicity in PS mouse allografted with mouse P388 cells assessed as survival at 25 ug/kg after 4 days; format: organism-based; details: in vivo, 0.025 mg/kg, 96 h; outline: as §1
# P388 [9] = assay: Antitumor activity against mouse P388 cells allografted in PS mouse assessed as median survival time at 6.2 ug/kg relative to control; format: functional; outline: as §2
# P388 [10] = assay: Antitumor activity against mouse P388 cells allografted in PS mouse assessed as median survival time at 1.6 ug/kg relative to control; format: functional; outline: as §2
# Mus musculus [11] = assay: Toxicity in PS mouse allografted with mouse P388 cells assessed as survival at 100 ug/kg after 4 days; format: organism-based; details: in vivo, 0.1 mg/kg, 96 h; outline: as §1
# P388 [12] = assay: Antitumor activity against mouse P388 cells allografted in PS mouse assessed as median survival time at 200 ug/kg relative to control; format: functional; outline: as §2
# P388 [13] = assay: Antitumor activity against mouse P388 cells allografted in PS mouse assessed as median survival time at 100 ug/kg relative to control; format: functional; outline: as §2
# P388 [14] = assay: Antitumor activity against mouse P388 cells allografted in PS mouse assessed as median survival time at 0.8 ug/kg relative to control; format: functional; outline: as §2
# Mus musculus [15] = assay: Toxicity in PS mouse allografted with mouse P388 cells assessed as change in body weight at 12.5 ug/kg relative to control; format: organism-based; details: in vivo, 0.0125 mg/kg; outline: as §3
# Mus musculus [16] = assay: Toxicity in PS mouse allografted with mouse P388 cells assessed as change in body weight at 200 ug/kg relative to control; format: organism-based; details: in vivo, 0.2 mg/kg; outline: as §3
# P388 [17] = assay: Antitumor activity against mouse P388 cells allografted in PS mouse assessed as median survival time at 50 ug/kg relative to control; format: functional; outline: as §2
# KB = assay: Cytotoxicity against human KB cells; format: functional; details: read-out: ED50 (the source's name)
# Mus musculus [18] = assay: Toxicity in PS mouse allografted with mouse P388 cells assessed as change in body weight at 100 ug/kg relative to control; format: organism-based; details: in vivo, 0.1 mg/kg; outline: as §3
# Mus musculus [19] = assay: Toxicity in PS mouse allografted with mouse P388 cells assessed as survival at 50 ug/kg after 4 days; format: organism-based; details: in vivo, 0.05 mg/kg, 96 h; outline: as §1
# P388 [20] = assay: Antitumor activity against mouse P388 cells allografted in PS mouse assessed as median survival time at 3.1 ug/kg relative to control; format: functional; outline: as §2
# P388 [21] = assay: Antitumor activity against mouse P388 cells allografted in PS mouse assessed as median survival time at 12.5 ug/kg relative to control; format: functional; outline: as §2
# Mus musculus [22] = assay: Toxicity in PS mouse allografted with mouse P388 cells assessed as change in body weight at 6.2 ug/kg relative to control; format: organism-based; details: in vivo, 0.0062 mg/kg; outline: as §3
# Mus musculus [23] = assay: Toxicity in PS mouse allografted with mouse P388 cells assessed as change in body weight at 50 ug/kg relative to control; format: organism-based; details: in vivo, 0.05 mg/kg; outline: as §3
# Mus musculus [24] = assay: Toxicity in PS mouse allografted with mouse P388 cells assessed as change in body weight at 0.8 ug/kg relative to control; format: organism-based; details: in vivo, 0.0008 mg/kg
# Outline: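 PS (P388 leukemia) mice, six per dose group. Toxicity read as the difference in grams between the weights of treated and control animals.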
# Mus musculus [25] = assay: Toxicity in PS mouse allografted with mouse P388 cells assessed as survival at 0.8 ug/kg after 4 days; format: organism-based; details: in vivo, 0.0008 mg/kg, 96 h; outline: as §1
# Mus musculus [26] = assay: Toxicity in PS mouse allografted with mouse P388 cells assessed as survival at 200 ug/kg after 4 days; format: organism-based; details: in vivo, 0.2 mg/kg, 96 h; outline: as §1
# Mus musculus [27] = assay: Toxicity in PS mouse allografted with mouse P388 cells assessed as change in body weight at 1.6 ug/kg relative to control; format: organism-based; details: in vivo, 0.0016 mg/kg; outline: as §3
# Paracentrotus lividus = assay: Antimitotic activity against sea urchin eggs assessed as drug level causing inhibition of mitosis; format: functional; details: Egg
# P388 [28] = assay: Antitumor activity against mouse P388 cells allografted in PS mouse assessed as median survival time at 400 ug/kg relative to control; format: functional; outline: as §2
# Mus musculus [29] = assay: Toxicity in PS mouse allografted with mouse P388 cells assessed as survival at 400 ug/kg after 4 days; format: organism-based; details: in vivo, 0.4 mg/kg, 96 h; outline: as §1
# Mus musculus [30] = assay: Toxicity in PS mouse allografted with mouse P388 cells assessed as change in body weight at 400 ug/kg relative to control; format: organism-based; details: in vivo, 0.4 mg/kg; outline: as §3
Structure (SMILES),Activity (Mus musculus [1]),T/C (P388 [2]) [%],Activity (Mus musculus [3]),Activity (Mus musculus [4]),Activity (Mus musculus [5]),Activity (Mus musculus [6]) [g],inhibition (Tubulin (Homo sapiens)),Activity (Mus musculus [7]) [g],Activity (Mus musculus [8]),T/C (P388 [9]) [%],Activity (Mus musculus [11]),T/C (P388 [12]) [%],T/C (P388 [13]) [%],Activity (Mus musculus [16]) [g],T/C (P388 [17]) [%],EC50 (KB) [ng/mL],Activity (Mus musculus [18]) [g],Activity (Mus musculus [19]),Activity (Mus musculus [23]) [g],Activity (Mus musculus [26]),other results
CCC(=O)O[C@H]1CC(=O)N(C)c2cc(cc(OC)c2Cl)C/C(C)=C/C=C/[C@@H](OC)[C@@]2(O)C[C@H](OC(=O)N2)[C@@H](C)[C@@H]2O[C@@]12C,Non-toxic,153,Non-toxic,Non-toxic,Non-toxic,1.3,Active,-0.5,Non-toxic,140,Toxic,<80,<80,-3.5,198,0.21,-2,Non-toxic,-0.9,Toxic,T/C (P388 [10]): 129%; T/C (P388 [14]): 110%; Activity (Mus musculus [15]): -0.3 g; T/C (P388 [20]): 131%; T/C (P388 [21]): 163%; Activity (Mus musculus [22]): -1 g; Activity (Mus musculus [24]): -0.5 g; Activity (Mus musculus [25]): Non-toxic; Activity (Mus musculus [27]): -0.8 g; Activity (Paracentrotus lividus): 1 nM
C/C=C/C(=O)O[C@H]1CC(=O)N(C)c2cc(cc(OC)c2Cl)C/C(C)=C/C=C/[C@@H](OC)[C@@]2(O)C[C@H](OC(=O)N2)[C@@H](C)[C@@H]2O[C@@]12C,Non-toxic,173,Non-toxic,Non-toxic,Non-toxic,-1.7,–,-3.6,Non-toxic,160,Non-toxic,210,210,-1.8,210,0.23,-3.6,Non-toxic,-3.5,Non-toxic,T/C (P388 [10]): 150%; T/C (P388 [14]): 150%; Activity (Mus musculus [15]): -2.5 g; T/C (P388 [20]): 150%; T/C (P388 [21]): 170%; Activity (Mus musculus [22]): -3 g; Activity (Mus musculus [24]): -4.5 g; Activity (Mus musculus [25]): Non-toxic; Activity (Mus musculus [27]): -4.5 g
CCO[C@]12C[C@H](OC(=O)N1)[C@@H](C)[C@@H]1O[C@@]1(C)[C@@H](OC(=O)[C@H](C)N(C)C(=O)C(C)C)CC(=O)N(C)c1cc(cc(OC)c1Cl)C/C(C)=C/C=C/[C@H]2OC,–,–,–,–,–,–,Active,–,–,–,Non-toxic,134,109,0.3,100,1.2,3.4,Non-toxic,1.3,Non-toxic,T/C (P388 [28]): 149%; Activity (Mus musculus [29]): Non-toxic; Activity (Paracentrotus lividus): 1 ×10⁻⁷ mol/L; Activity (Mus musculus [30]): -0.9 g
